High-throughput results: PubChem BioAssay, several laboratories
Sampled rows, rich in hits. Any-hit rate of the full collection: about 3.2%.
DAX1 inh-1: DAX1 (NR0B1) inhibitors, primary screen, cell-based, HEK293, Gal4-DAX1, luciferase luminescence | HEK293 Gal4-DAX1 luciferase reporter | inhibition, % at 6.75 µM | Nuclear receptor subfamily 0 group B member 1 (Homo sapiens), P51843 | 340,000 tested, 0.99% active;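 active = inhibition above the mean over all tested compounds plus 3 SD, cut at about 4.2% in these data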;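 note: inhibition shows as a rise in luminescence from relieved DAX1 repression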
Target sequence (P51843 207-470 limits assumed): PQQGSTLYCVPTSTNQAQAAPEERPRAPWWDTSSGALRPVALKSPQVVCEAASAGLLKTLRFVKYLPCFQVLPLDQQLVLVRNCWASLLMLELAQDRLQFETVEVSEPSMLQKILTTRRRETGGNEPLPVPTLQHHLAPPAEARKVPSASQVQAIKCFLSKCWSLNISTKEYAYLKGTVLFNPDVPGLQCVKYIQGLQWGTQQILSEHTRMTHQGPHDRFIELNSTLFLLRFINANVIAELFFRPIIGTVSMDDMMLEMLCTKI
JMJD2C inh: inhibitors of GASC-1 histone demethylase, primary screen, biochemical, fluorescence, DELFIA europium. GST-JMJD2C(1-420) H3K9me3 demethylation. 330,000 tested, 0.069% active. inhibition, % at 2.35 µM;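 active = more than half of a compound's replicate wells show inhibition beyond 50%, single wells judged on their own value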;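 note: signal counts dimethyl H3K9 product captured on neutravidin plate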
Target sequence (Q9H3R0 1-420 limits assumed): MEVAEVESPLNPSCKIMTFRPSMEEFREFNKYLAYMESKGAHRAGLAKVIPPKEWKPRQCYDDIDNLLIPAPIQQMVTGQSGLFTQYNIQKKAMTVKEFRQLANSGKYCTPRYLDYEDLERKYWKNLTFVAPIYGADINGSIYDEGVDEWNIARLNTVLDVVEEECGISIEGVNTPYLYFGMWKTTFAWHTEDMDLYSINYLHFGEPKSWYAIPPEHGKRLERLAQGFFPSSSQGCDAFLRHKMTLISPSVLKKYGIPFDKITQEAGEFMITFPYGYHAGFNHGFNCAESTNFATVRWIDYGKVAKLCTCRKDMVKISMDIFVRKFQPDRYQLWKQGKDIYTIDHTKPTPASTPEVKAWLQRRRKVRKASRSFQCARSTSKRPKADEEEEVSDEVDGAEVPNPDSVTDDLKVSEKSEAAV
DAX1 inh-2: DAX1 (NR0B1) inhibitors on StAR promoter, primary screen, cell-based, luminescence, SF-1 (NR5A1), full-length DAX-1 | 370,000 tested, 1.1% active | HEK293T StAR-luciferase reporter, SF-1/DAX-1 repression relief | AID 652010, 2013 | inhibition, % at 6.8 µM;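 active = inhibition above the mean over all tested compounds plus 3 SD, cut at about 3.6% in these data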;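 note: higher inhibition means more luminescence from relief of DAX-1 repression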
SMARCA2 activ: SMARCA2 (BRM) function activators, primary screen, cell-based, luminescence, high throughput | MG213 cells, MMTV-luciferase reporter, dexamethasone, overnight | activation, % at 9.1 µM | 370,000 tested, 1% active; in the data active = activation above about 7.8%
NR2E3 ag-1: inhibitors of NR2E3-RetCOR corepressor binding, primary screen, NR2E3 agonist project, biochemical, TR-FRET, GST-NR2E3, biotin-RetCOR; Photoreceptor-specific nuclear receptor (Homo sapiens), Q9Y5X4; 1536-well; inhibition of corepressor binding, % at 4.78 µM; 320,000 tested, 0.12% active;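 active = percent inhibition above the cutoff of mean plus 3 SD of all tested compounds, set per screening campaign, cut at about 20% in these data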
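Format: 1536-well format; test system: GST-NR2E3 and biotin-RetCOR proteins; read-out basis: percent inhibition of TR-FRET ratio; timing: 5 h incubation at 4 °C; detection: time-resolved FRET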
NR2E3 ag-2: NR2E3 agonists in two-hybrid cells, primary screen, cell-based, luminescence, CHO-S, Gal4-NCOR/VP16-NR2E3 | luciferase | inhibition of corepressor binding, % at 3.98 µM | 360,000 tested, 0.35% active;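 active = inhibition above the mean of all tested compounds plus 3 SD, cut at about 70% in these data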;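 note: higher means lower luciferase signal from less NR2E3 corepressor binding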
SMARCA2 conf: SMARCA2 (BRM) function activators, confirmation, cell-based, luminescence, triplicate. activation, % at 9.1 µM. shares compounds with SMARCA2 activ. 3,500 tested, 30% active. MG213 cells, MMTV-luciferase with dexamethasone, overnight; MG213 cells expressing E1A, Rb sequestered; DMSO wells 0%, reference activator 100%;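 active = activation above its plate's cutoff, the mean activation of tested wells plus 3 SD, cut at about 7.9% in these data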
VP16 Luc act: GAL4-VP16 luciferase reporter activation, counter-screen for SMARCA2 (BRM) activator project, cell-based, pG5luc, luminescence, high throughput | HEK293 GAL4-VP16 pG5luc reporter; scaled: DMSO wells 0%, SAHA wells 100% | AID 686939, 2013 | shares compounds with SMARCA2 activ | activation, % at 9.1 µM | 3,500 tested, 41% active;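 active = activation above the solvent-only control well mean plus 3 SD, averaged across control plates, cut at about 5.2% in these data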
Numbers stand for hits; – = inactive; · = not tested or not shown.

SMILES	DAX1 inh-1	JMJD2C inh	DAX1 inh-2	SMARCA2 activ	NR2E3 ag-1	NR2E3 ag-2	SMARCA2 conf	VP16 Luc act
COC(=O)c1ccc(C(=O)OC)c(NC(=S)N2CCN(c3cccc(Cl)c3)CC2)c1	–	–	–	10.9	–	–	–	–
COC(=O)[C@]12C[C@H](CC(=O)N3CCCCC3)C(=O)N(Cc3ccco3)C1=C[C@H](C(C)(C)C)O[C@@H]2C	·	·	–	–	·	·	·	·
CSc1ncccc1C(=O)OCC(=O)c1cc(C)n(CC2CCCO2)c1C (stereo not drawn)	–	–	–	–	–	–	·	·
CN(C)C(=O)N1CCN(c2nc(-c3ccccc3)cs2)CC1	4.6	–	–	11	–	–	–	5.9
Cc1nc2c(C)cccn2c1/C(O)=C1\C(=O)C(=O)N(CCN(C)C)C1c1ccco1 (stereo not drawn)	–	–	–	–	–	–	·	·
COc1ccc(OC)c2sc(N(CCCN(C)C)C(=O)c3ccc(S(=O)(=O)N4CCc5ccccc5C4)cc3)nc12	·	–	·	·	–	·	·	·
O=C(Cc1ccccc1F)Nc1ccc2c(c1)CCC2	–	–	–	11.5	–	–	–	6.6
CCOc1ccc(C2N(c3ccc(F)cc3)C(=O)C3CCCN32)cc1OC (stereo not drawn)	–	–	–	–	–	–	·	·
Cc1cc(C)nc(Nc2ccccc2Cl)n1	–	–	–	12	–	–	–	–
CC(=O)c1cccc(Nc2cc(C)nc3ccc(C)cc23)c1	–	–	–	11	–	–	–	–
O=C(OCCN1CCCC12CCC(c1ccccc1)CC2)c1ccccc1 (stereo not drawn)	·	·	–	–	·	·	·	·
CNC(=O)C1=C(C)Nc2nc3ccccc3n2C1c1ccc(F)cc1 (stereo not drawn)	–	–	–	–	–	–	·	·
COc1cccc(-c2cnc3c(NC=O)cc(-c4cccc(C(=O)N(C)C)c4)cn23)c1	·	·	–	12.3	·	–	–	–
CCS(=O)(=O)N1Cc2ccccc2CC1C(=O)Nc1ccc(F)c(F)c1 (stereo not drawn)	–	–	–	14.6	–	–	–	–
N#Cc1c(NC(=O)C2CC2)sc2c1CCCCC2	–	–	–	8.9	–	–	–	7.4
CN1CCN(CCn2c(=S)[nH]c3ccccc3c2=O)CC1	–	–	–	–	–	–	·	·
Cc1cccc(CCNC(=O)Cn2ncc3c2-c2cc(C)ccc2OC3)c1	·	·	–	–	·	·	·	·
CS(=O)(=O)c1ccc(Cl)c(C(=O)OCC(=O)NC2CCCCCCC2)c1	–	–	–	–	–	–	·	·
CC(C)CNC(=O)OCc1cn(Cc2cccc(Cl)c2)nn1	·	·	–	–	·	·	·	·
O=c1[nH]c(CSc2nc3ccccc3s2)nc2cc(Cl)ccc12	·	–	–	–	–	·	·	·
c1ccc2c(c1)CCN(C1=Nc3cccc4cccc1c34)C2	–	·	–	12	·	–	–	–
COc1cc(F)ccc1-c1csc(C(NC(C)=O)c2cccc(F)c2)n1 (stereo not drawn)	·	·	4.2	10	·	–	–	–
Cn1cccc1C(=O)N1CCN(S(=O)(=O)c2ccccc2F)CC1	·	·	–	–	·	·	·	·
OC(c1ccccc1)(c1ccccc1)C1CCN(CCCNc2cccc(Br)c2)CC1	·	·	–	–	·	·	·	·
CC(C)(C)OC(=O)N1c2ccccc2[C@]2(N3CCCC3)C[C@H](C(=O)O)N(C(=O)OC(C)(C)C)[C@H]12	·	·	–	–	·	·	·	·
SMILES	DAX1 inh-1	JMJD2C inh	DAX1 inh-2	SMARCA2 activ	NR2E3 ag-1	NR2E3 ag-2	SMARCA2 conf	VP16 Luc act
Cc1cc(C)c(C)c(S(=O)(=O)N2CCN(C(=O)c3ccccn3)CC2)c1C	–	·	–	–	–	–	·	·
COc1ccc(C(=O)NCCC2=CCCCC2)cc1OC	–	–	–	–	–	–	·	·
CCN(CC)C(=O)CN(C#N)c1nc(C)cc(C)n1	–	–	–	–	–	–	·	·
COc1cc(-c2cnc3c(NC=O)cc(-c4ccc(N5CCN(C)CC5)cc4)cn23)cc(OC)c1OC	·	·	–	8.5	·	–	9.3	14
c1ccc(-c2nc3ccccc3nc2-c2ccc(CN3CCC(c4nc5ccccc5[nH]4)CC3)cc2)cc1	·	·	–	8.7	·	·	–	–
COc1ccc(C(=O)N[C@H](C(=O)Nc2nc3ccccc3[nH]2)C(C)C)cc1	–	–	–	13	–	–	12	15
O=C(CNCc1ccc(F)cc1)Nc1ccc(C(=O)N2CCCCC2)cc1	–	–	–	–	–	–	·	·
O=c1oc(-c2ccc(O)c(O)c2)cc2cc(O)cc(O)c12	7.6	·	–	11.0	·	–	12.0	8.3
Cn1c(SCc2cccc(F)c2)nnc1-c1ccccn1	5.2	–	–	9.9	–	–	–	6.3
CN[C@H]1C[C@H]2c3cc(-c4ccccc4C)ccc3CCN2C[C@H]1[C@H](C)O	·	·	–	9.6	·	·	–	–
CS(=O)(=O)N1N=C(c2ccccc2)CC1c1ccc2c(c1)OCO2 (stereo not drawn)	–	–	–	–	–	–	·	·
O=C1/C(=C/c2cccs2)Cc2ccccc21	–	–	–	9.6	–	–	8.3	–
COC(=O)CSc1nnc(-c2cccs2)o1	·	·	–	–	·	·	·	·
CCN(CC)C(=O)CN(C#N)c1nc(OC)nc(N(C)C)n1	–	–	–	8.9	–	–	–	–
C=CCN1C(=O)[C@@H](CC(=O)N2CCN(C(=O)OCC)CC2)[C@]2(C(=O)OC)CCCCC=C12	·	·	–	–	·	·	·	·
Oc1ccc(-c2csc(Nc3ncccn3)n2)c(O)c1	–	–	–	9.4	–	–	11	10
C/C(=C\c1ccc(Br)cc1)C(=O)c1c(C)cc(C)[nH]c1=O	–	–	–	–	·	–	·	·
Cc1ccc(CN2C(=O)c3ccccc3C2c2nnnn2-c2ccc3c(c2)OCCO3)cc1 (stereo not drawn)	·	·	–	–	·	–	·	·
O=C(N=C1N(Cc2ccccc2)[C@@H](Cc2ccccc2)[C@]2(C=C3CCCCC3n3c(=O)n(-c4ccccc4)c(=O)n32)N1C(=O)OCc1ccccc1)c1ccccc1 (stereo partly drawn)	·	·	–	–	·	·	·	·
O=C(c1ccco1)N1CCN(Cc2ccccc2F)CC1	–	–	–	–	–	–	·	·
